The source made the active and inactive calls. The rule behind the calls is not given here.
Assays:
[1] = Cytotoxicity against human HT-29 cells assessed as cell survival at 5 uM after 8 hrs by alamar blue assay relative to control; format: cell-based; settings: read-out: Survival
Outline: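 Cells cultured overnight, then exposed to compound at 5 μM for 8 h. Viability read by Alamar Blue per kit instructions. Table reports n=3.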

[2] = biological target: Cystic fibrosis transmembrane conductance regulator (Homo sapiens) (UniProt P13569); assay: Inhibition of human wild type CFTR expressed in FRT cells co-expressing halide sensitive YFP-H148Q assessed as reduction in forskolin induced cAMP activated chloride conductance by measuring decrease in iodide influx after 15 mins by fluorescence assay; format: cell-based
Outline: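 FRT cells co-expressing YFP and wild-type CFTR, washed with PBS. Incubated 15 min with compound in PBS containing 20 μM forskolin. Plate reader baseline 2 s, then 12 s after rapid addition of I⁻-containing solution; initial I⁻ influx rate computed.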

[3] = Metabolic stability in rat liver microsomes assessed as compound remaining in presence of NADPH at 10 uM after 180 mins by LC/MS analysis; format: ADME, microsome; settings: read-out: Stability
Outline: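 10 μM compound shaken at 37 °C with rat liver microsomes (1 mg protein/mL) in 100 mM potassium phosphate buffer with 1 mM NADPH, sampled at 2–180 min. Quenched on ice with ice-cold ethyl acetate, centrifuged, supernatant dried and redissolved. Parent compound quantified by C₁₈ reverse-phase LC/MS (5–95% acetonitrile gradient); mean ± SEM, n=3.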

[4] = Kinetic aqueous solubility of compound in PBS by titration method; format: physicochemical; settings: buffer
Outline: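 Increasing quantities of a 30 mM DMSO stock added to 2 mL aliquots of PBS. Kinetic solubility taken from the titration point.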

[5] = biological target: T1, Anoctamin-1 (Mus musculus) (UniProt Q8BHY3); assay: Inhibition of TMEM16A in CD1 mouse ileum assessed as reduction in intestinal smooth muscle contraction
T1 sequence (whole entry): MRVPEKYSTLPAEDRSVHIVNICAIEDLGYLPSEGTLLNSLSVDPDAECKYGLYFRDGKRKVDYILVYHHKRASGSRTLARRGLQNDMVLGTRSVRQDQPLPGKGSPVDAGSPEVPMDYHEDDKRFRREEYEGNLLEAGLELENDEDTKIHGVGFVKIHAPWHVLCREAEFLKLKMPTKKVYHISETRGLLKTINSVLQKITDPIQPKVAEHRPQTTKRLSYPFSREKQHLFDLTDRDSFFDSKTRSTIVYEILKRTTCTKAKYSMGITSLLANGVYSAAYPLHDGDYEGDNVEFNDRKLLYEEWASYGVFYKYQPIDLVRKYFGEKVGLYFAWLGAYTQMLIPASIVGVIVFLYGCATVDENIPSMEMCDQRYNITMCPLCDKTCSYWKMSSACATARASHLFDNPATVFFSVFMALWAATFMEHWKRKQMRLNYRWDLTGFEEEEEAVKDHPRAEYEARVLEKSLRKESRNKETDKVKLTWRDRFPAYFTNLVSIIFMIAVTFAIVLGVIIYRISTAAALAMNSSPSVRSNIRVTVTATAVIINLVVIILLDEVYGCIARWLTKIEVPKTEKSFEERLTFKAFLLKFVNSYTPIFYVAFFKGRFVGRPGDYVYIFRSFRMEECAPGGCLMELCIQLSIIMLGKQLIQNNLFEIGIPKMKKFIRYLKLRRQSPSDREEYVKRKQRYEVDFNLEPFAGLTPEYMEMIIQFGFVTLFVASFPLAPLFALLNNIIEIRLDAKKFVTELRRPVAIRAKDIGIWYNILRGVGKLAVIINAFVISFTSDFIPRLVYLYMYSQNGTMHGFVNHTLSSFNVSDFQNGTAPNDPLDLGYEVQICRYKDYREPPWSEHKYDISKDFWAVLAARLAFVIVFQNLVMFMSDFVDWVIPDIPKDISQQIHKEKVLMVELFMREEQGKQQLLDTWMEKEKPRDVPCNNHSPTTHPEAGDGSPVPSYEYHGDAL
Outline: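 Ileal segments of ~2 cm from adult CD1 mice killed by avertin overdose (200 mg/kg), ends tied, mounted on a force transducer. […] Stabilised 60 min at 0.5 g resting tension with changes every 15 min. Compound added to the bath; spontaneous isometric contractions recorded; three separate experiments.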

[6] = Stability of compound in aqueous solution at 100 uM after 1 day by ESI-LCMS analysis; format: physicochemical; settings: read-out: Stability
Outline: (§1)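 Duplicate samples of 100 μM compound in H₂O (20% DMSO) with 100 μM 5-chloro-3-phenyl-2,1-benzisoxazole as internal standard. Kept at 25 °C for 3 days and analysed daily by ESI-LCMS for the parent compound and the oxalamic acid degradation product.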

[7] = Stability of compound in aqueous solution at 100 uM after 2 days by ESI-LCMS analysis; format: physicochemical; settings: read-out: Stability; outline: as §1
[8] = Stability of compound in DMSO; format: physicochemical
[9] = biological target: T2, Anoctamin-1 (Homo sapiens) (UniProt Q5XXA6); settings: 250 nM
T2 sequence (whole entry): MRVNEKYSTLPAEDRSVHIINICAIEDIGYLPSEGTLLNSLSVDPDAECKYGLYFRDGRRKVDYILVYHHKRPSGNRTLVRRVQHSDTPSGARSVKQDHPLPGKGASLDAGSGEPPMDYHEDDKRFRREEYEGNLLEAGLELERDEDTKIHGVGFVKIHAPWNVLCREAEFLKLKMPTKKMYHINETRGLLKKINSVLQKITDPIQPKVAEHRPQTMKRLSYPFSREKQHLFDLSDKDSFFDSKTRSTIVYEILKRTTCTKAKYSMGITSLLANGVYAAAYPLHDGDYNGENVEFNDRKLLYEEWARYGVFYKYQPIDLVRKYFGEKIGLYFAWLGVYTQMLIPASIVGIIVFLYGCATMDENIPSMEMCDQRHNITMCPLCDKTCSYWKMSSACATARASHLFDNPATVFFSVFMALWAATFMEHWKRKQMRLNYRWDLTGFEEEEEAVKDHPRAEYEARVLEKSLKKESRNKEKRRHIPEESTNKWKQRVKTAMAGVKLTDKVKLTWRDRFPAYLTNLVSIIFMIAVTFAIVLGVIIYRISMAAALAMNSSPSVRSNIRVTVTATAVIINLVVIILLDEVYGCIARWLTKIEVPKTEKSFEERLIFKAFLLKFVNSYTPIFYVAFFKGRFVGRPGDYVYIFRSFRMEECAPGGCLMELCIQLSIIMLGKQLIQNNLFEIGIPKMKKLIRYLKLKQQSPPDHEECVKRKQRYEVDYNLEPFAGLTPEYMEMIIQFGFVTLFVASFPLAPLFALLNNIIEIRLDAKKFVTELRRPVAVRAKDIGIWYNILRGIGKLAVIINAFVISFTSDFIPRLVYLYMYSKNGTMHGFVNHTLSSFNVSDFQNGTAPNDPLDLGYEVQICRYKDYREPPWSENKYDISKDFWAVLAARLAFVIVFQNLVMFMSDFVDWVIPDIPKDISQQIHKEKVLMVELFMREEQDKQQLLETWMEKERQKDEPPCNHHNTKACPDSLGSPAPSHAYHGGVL

[10] = biological target: T2, Anoctamin-1 (Homo sapiens); settings: 250 nM; remark: listed apart in the source
[11] = biological target: T2, Anoctamin-1 (Homo sapiens); settings: 1 uM
[12] = biological target: T2, Anoctamin-1 (Homo sapiens); settings: 1 uM; remark: listed apart in the source
[13] = biological target: T2, Anoctamin-1 (Homo sapiens); settings: 1 uM; remark: listed apart in the source

Cystic fibrosis transmembrane conductance regulator (Homo sapiens), sequence (P13569 whole entry, looked up): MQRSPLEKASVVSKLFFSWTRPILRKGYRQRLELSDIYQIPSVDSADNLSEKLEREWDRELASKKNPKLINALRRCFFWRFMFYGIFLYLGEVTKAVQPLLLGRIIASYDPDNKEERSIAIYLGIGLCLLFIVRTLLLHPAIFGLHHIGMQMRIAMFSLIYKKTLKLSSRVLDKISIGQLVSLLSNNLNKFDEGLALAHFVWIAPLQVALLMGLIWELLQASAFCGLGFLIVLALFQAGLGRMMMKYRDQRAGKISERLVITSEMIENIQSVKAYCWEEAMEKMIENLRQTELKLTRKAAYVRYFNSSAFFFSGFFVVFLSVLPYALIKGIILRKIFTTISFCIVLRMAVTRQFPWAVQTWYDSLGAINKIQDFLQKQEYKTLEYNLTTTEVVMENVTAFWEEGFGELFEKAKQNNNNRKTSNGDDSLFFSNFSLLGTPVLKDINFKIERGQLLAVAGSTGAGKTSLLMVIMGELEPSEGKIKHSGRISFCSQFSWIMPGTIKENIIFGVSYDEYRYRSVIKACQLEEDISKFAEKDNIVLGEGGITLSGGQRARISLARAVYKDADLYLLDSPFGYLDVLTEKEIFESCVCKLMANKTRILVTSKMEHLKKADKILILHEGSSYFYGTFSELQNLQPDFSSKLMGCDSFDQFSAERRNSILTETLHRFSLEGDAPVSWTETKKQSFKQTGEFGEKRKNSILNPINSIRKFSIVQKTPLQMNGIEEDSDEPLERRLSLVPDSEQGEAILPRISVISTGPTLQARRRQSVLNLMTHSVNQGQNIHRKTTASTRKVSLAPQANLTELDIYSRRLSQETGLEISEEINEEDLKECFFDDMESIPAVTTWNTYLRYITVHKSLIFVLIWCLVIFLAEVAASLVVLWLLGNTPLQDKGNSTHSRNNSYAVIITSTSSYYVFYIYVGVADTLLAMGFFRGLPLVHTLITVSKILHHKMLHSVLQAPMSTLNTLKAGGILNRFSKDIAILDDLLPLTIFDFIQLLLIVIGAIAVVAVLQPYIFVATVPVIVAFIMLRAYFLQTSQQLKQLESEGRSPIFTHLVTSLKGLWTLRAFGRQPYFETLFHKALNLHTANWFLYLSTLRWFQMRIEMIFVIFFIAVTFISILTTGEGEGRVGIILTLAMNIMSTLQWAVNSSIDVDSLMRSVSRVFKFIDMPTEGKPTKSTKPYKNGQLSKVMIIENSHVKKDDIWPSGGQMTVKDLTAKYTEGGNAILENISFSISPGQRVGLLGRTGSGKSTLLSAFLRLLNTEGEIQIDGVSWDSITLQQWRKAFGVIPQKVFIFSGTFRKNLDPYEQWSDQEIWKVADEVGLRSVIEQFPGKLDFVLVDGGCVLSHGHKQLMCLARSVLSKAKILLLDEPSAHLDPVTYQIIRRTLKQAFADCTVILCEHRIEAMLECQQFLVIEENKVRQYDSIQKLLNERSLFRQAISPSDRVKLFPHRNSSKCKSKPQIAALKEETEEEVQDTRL

With `Cc1ccccc1NC(=O)c1c(NC(=O)C(F)(F)Br)sc2c1CCCCC2` the viability at 8 h, 5 µM [1] was 97%, the inhibition [2] was “inactive” and the remaining at 3 h, 10 µM [3] was 30%. The Kinetic_solubility [4] was 40 µg/mL, the inhibition [5] was “Dose-dependent effect” and the remaining at 24 h, 100 µM [6] was 72%. For the same compound, the remaining at 48 h, 100 µM [7] was 30%, the Stability [8] was > 6 months and the inhibition [9] was “Active”. For the same compound, the inhibition [10] was “inactive”, the inhibition [11] was “Active” and the inhibition [12] was “Active”. For the same compound, the inhibition [13] was “Active”.
